Converted amounts (≈) assume the structure as drawn.
What was measured:
Pseudomonas aeruginosa [1] = assay: Antibacterial activity against penicillin-resistant, quinolone-sensitive Pseudomonas aeruginosa 1091-05; format: functional
Acinetobacter baumannii = assay: Antibacterial activity against Acinetobacter baumannii; format: functional
In short: (§1)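 MICs determined against an organism panel of drug-susceptible strains and recent MDR clinical isolates. For selected analogs, MIC90 was taken from broader panels as the concentration inhibiting visible growth of 90 percent of strains.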

Pseudomonas aeruginosa [2] = assay: Antibacterial activity against Pseudomonas aeruginosa; format: functional
In short: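 MICs for P. aeruginosa were determined on a drug-susceptible strain, 1091-05 (penicillin-resistant, quinolone-sensitive clinical strain), and a recent MDR clinical isolate, 1042-06. For selected analogs, MIC90 was taken from broader strain panels as the concentration inhibiting visible growth of 90 percent of strains.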

Pseudomonas aeruginosa [3] = assay: Antibacterial activity against beta-lactam- and quinolone-resistant Pseudomonas aeruginosa 1042-06; format: functional
Klebsiella pneumoniae = assay: Antibacterial activity against Klebsiella pneumoniae; format: functional; in short: as §1
Escherichia coli = assay: Antibacterial activity against Escherichia coli; format: functional; in short: as §1
[4] = Aqueous stability of the compound at pH 6; format: physicochemical; conditions: buffer
Rattus norvegicus = assay: Unbound clearance in rat at 1 mg/kg, iv; format: ADME, organism-based; design: dose 1 mg/kg, route intravenous; conditions: in vivo
[5] = Fraction unbound in human plasma; format: ADME, cell-free
[6] = Fraction unbound in rat plasma; format: ADME, cell-free
[7] = Total clearance in rat at 1 mg/kg, iv; format: ADME, organism-based; design: dose 1 mg/kg, route intravenous; conditions: in vivo
[8] = Fraction unbound in mouse plasma; format: ADME, cell-free
[9] = Total clearance in mouse plasma relative to protein binding and blood flow; format: ADME, organism-based
[10] = Clearance in mouse; format: ADME, organism-based; conditions: in vivo
Pseudomonas aeruginosa [11] = assay: Antibacterial activity against penicillin-resistant, quinolone-sensitive Pseudomonas aeruginosa 1091-05 infected in mouse model of pneumonia assessed as reduction of lung colony forming unit counts; format: functional
In short: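 Murine pneumonia model infected with P. aeruginosa 1091-05. ED50, in mg/kg/dose, derived from reductions in lung CFU counts over the course of the study.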

Row | SMILES | MIC (Pseudomonas aeruginosa [1]) | MIC90 (Acinetobacter baumannii) | MIC90 (Pseudomonas aeruginosa [2]) | MIC (Pseudomonas aeruginosa [3]) | MIC90 (Klebsiella pneumoniae) | MIC90 (Escherichia coli) | further results
1 | CC1(C)[C@H](NC(=O)/C(=N\OCc2cc(=O)c(O)cn2O)c2csc(N)n2)C(=O)N1OS(=O)(=O)O (stereo in doubt) | 1 µg/mL (≈ 1.93 µM) | 64 µg/mL (≈ 123 µM) | 4 µg/mL (≈ 7.71 µM) | 8 µg/mL (≈ 15.4 µM) | > 64 µg/mL | 16 µg/mL (≈ 30.9 µM) | –
2 | CC(C)(O/N=C(\C(=O)N[C@H]1CN(C(=O)NS(=O)(=O)n2nc(-c3cc(=O)c(O)c[nH]3)n(C[C@@H](O)CO)c2=O)C1=O)c1csc(N)n1)C(=O)O (stereo in doubt) | – | – | – | 0.5 µg/mL (≈ 0.7 µM) | – | – | –
3 | C[C@H]1[C@H](NC(=O)/C(=N\OC(C)(C)C(=O)O)c2csc(N)n2)C(=O)N1C(=O)NS(=O)(=O)n1nc(-c2cc(=O)c(O)c[nH]2)n(C[C@@H](O)CO)c1=O (stereo in doubt) | – | – | – | – | – | – | Stability [4]: Stable
4 | Nc1nc(/C(=N/OCC(=O)O)C(=O)N[C@@H]2C(=O)N(S(=O)(=O)O)[C@@H]2COC(=O)CNC(=O)c2ccc(O)c(O)c2)cs1 (stereo in doubt) | 0.5 µg/mL (≈ 0.811 µM) | – | – | 32 µg/mL (≈ 51.9 µM) | – | – | –
5 | CC(C)(O/N=C(\C(=O)N[C@@H]1C(=O)N(S(=O)(=O)O)[C@@H]1COC(=O)CNC(=O)c1ccc(O)c(O)c1)c1csc(N)n1)C(=O)O (stereo in doubt) | 1 µg/mL (≈ 1.55 µM) | – | – | 16 µg/mL (≈ 24.8 µM) | – | – | –
6 | CC(C)(O/N=C(\C(=O)N[C@@H]1C(=O)N(S(=O)(=O)O)[C@@H]1COC(=O)CNC(=O)c1cc(=O)c(O)c[nH]1)c1csc(N)n1)C(=O)O (stereo in doubt) | 1 µg/mL (≈ 1.55 µM) | – | – | 32 µg/mL (≈ 49.6 µM) | – | – | –
7 | CC(C)(O/N=C(\C(=O)N[C@@H]1C(=O)N(S(=O)(=O)O)[C@@H]1COC(=O)CNC(=O)c1cc(=O)c(O)cn1O)c1csc(N)n1)C(=O)O (stereo in doubt) | 0.125 µg/mL (≈ 0.189 µM) | > 64 µg/mL | 2 µg/mL (≈ 3.02 µM) | 0.5 µg/mL (≈ 0.756 µM) | 32 µg/mL (≈ 48.4 µM) | 1 µg/mL (≈ 1.51 µM) | CL free (Rattus norvegicus): 24.7 mL/min/kg; fraction unbound [5]: 0.57; fraction unbound [6]: 0.36; Stability [4]: Stable; clearance [7]: 8.9 mL/min/kg
8 | CC(C)(O/N=C(\C(=O)N[C@@H]1C(=O)N(S(=O)(=O)O)[C@@H]1COC(=O)c1cc(-c2cc(=O)c(O)cn2O)no1)c1csc(N)n1)C(=O)O (stereo in doubt) | 0.25 µg/mL (≈ 0.372 µM) | > 64 µg/mL | 1 µg/mL (≈ 1.49 µM) | 0.25 µg/mL (≈ 0.372 µM) | 2 µg/mL (≈ 2.98 µM) | 0.125 µg/mL (≈ 0.186 µM) | CL free (Rattus norvegicus): 144.6 mL/min/kg; fraction unbound [5]: 0.32; fraction unbound [6]: 0.24; clearance [7]: 34.7 mL/min/kg
9 | CC(C)(O/N=C(\C(=O)N[C@@H]1C(=O)N(S(=O)(=O)O)[C@@H]1COC(=O)c1cc(-c2cc(=O)c(O)c[nH]2)no1)c1csc(N)n1)C(=O)O (stereo in doubt) | 4 µg/mL (≈ 6.1 µM) | – | – | 4 µg/mL (≈ 6.1 µM) | – | – | –
10 | CC(C)(O/N=C(\C(=O)N[C@@H]1C(=O)N(S(=O)(=O)O)[C@@H]1COC(=O)c1csc(-c2cc(=O)c(O)c[nH]2)n1)c1csc(N)n1)C(=O)O (stereo in doubt) | 0.5 µg/mL (≈ 0.744 µM) | – | – | 1 µg/mL (≈ 1.49 µM) | – | – | –
11 | CC(C)(O/N=C(\C(=O)N[C@@H]1C(=O)N(S(=O)(=O)O)[C@@H]1COC(=O)c1ccnc(-c2cc(=O)c(O)c[nH]2)n1)c1csc(N)n1)C(=O)O (stereo in doubt) | 8 µg/mL (≈ 12 µM) | – | – | 32 µg/mL (≈ 48 µM) | – | – | –
12 | CC(C)(O/N=C(\C(=O)N[C@@H]1C(=O)N(S(=O)(=O)O)[C@@H]1CNC(=O)c1cc(-c2cc(=O)c(O)cn2O)no1)c1csc(N)n1)C(=O)O (stereo in doubt) | 0.125 µg/mL (≈ 0.186 µM) | > 64 µg/mL | 0.25 µg/mL (≈ 0.373 µM) | 0.125 µg/mL (≈ 0.186 µM) | 16 µg/mL (≈ 23.9 µM) | 1 µg/mL (≈ 1.49 µM) | fraction unbound [8]: 0.65; CL free (Rattus norvegicus): 24.5 mL/min/kg; fraction unbound [5]: 0.46; fraction unbound [6]: 0.33; clearance [9]: 87 mL/min/kg; clearance [10]: 34.7 mL/min/kg; ED50 (Pseudomonas aeruginosa [11]): 73.6 mg/kg; clearance [7]: 8.1 mL/min/kg
13 | C[C@@H](O)[C@H]1C(=O)N2C(C(=O)O)=C(S[C@@H]3CN[C@H](C(=O)N(C)C)C3)[C@H](C)[C@H]12 [MEROPENEM] | 0.5 µg/mL (≈ 1.3 µM) | 64 µg/mL (≈ 167 µM) | > 64 µg/mL | – | 32 µg/mL (≈ 83.4 µM) | 0.06 µg/mL (≈ 0.156 µM) | –

Reference: ChEMBL document CHEMBL2069171, “Novel monobactams utilizing a siderophore uptake mechanism for the treatment of gram-negative infections” (Bioorg Med Chem Lett, 2012)
